From ChEMBL document CHEMBL1944577, “Synthesis, evaluation and docking studies on 3-alkoxy-4-methanesulfonamido acetophenone derivatives as non ulcerogenic anti-inflammatory agents” (Eur J Med Chem, 2012)

Key:
Rattus norvegicus [1] = assay: Antiinflammatory activity in po dosed Wistar rat assessed as inhibition of carrageenan-induced paw oedema compound administered 30 mins after carrageenan challenge measured after 5 hrs by plethysmograph analysis; assay type: functional
Method in brief: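 Carrageenan paw edema in Wistar rats (150–200 g, either sex, n = 6 per group): 0.1 ml 1% w/v carrageenan injected into the left plantar region. Compounds were suspended in 0.5% w/v CMC and dosed orally 30 min post-challenge at three graded doses. Plethysmographic (mercury displacement) paw volume was read to 5 h. ED50 was derived from the three-dose responses.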

Rattus norvegicus [2] = assay: Antiinflammatory activity in Wistar rat assessed as inhibition of carrageenan-induced paw oedema at 100 mg/kg, po dosed 30 mins after carrageenan challenge measured after 5 hrs by plethysmograph analysis relative to control; assay type: functional
Method in brief: (§1)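 Wistar rats (150–200 g, either sex) in groups of six. Carrageenan 1% w/v in saline, 0.1 ml, injected into the plantar left hind paw. Compound was given p.o. 30 min later as a suspension in 0.5% w/v CMC; controls received CMC. Paw volume was read by mercury-displacement plethysmograph at 0–5 h. % reduction = (1 − Vt/Vc)×100 versus control, at 5 h.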

Rattus norvegicus [3] = assay: Ulcerogenicity in Wistar rat assessed as lesion score at 100 mg/kg, po after 6 hrs; assay type: toxicity, organism-based; parameters: dose 100 mg/kg, route oral; conditions: in vivo
Method in brief: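 Wistar rats of either sex (150–200 g, n = 6) were dosed orally and killed by cervical dislocation 6 h later. Stomachs were inflated with 2% formalin, fixed 10 min, and opened along the greater curvature. Lesions were examined under a dissecting microscope (10x grid). Longest lesion diameters were summed per animal as the lesion score (mm), then averaged per group.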

Rattus norvegicus [4] = assay: Antiinflammatory activity in Wistar rat assessed as inhibition of carrageenan-induced paw oedema at 30 mg/kg, po dosed 30 mins after carrageenan challenge measured after 5 hrs by plethysmograph analysis relative to control; assay type: functional; method in brief: as §1
Rattus norvegicus [5] = assay: Antiinflammatory activity in Wistar rat assessed as inhibition of carrageenan-induced paw oedema at 10 mg/kg, po dosed 30 mins after carrageenan challenge measured after 5 hrs by plethysmograph analysis relative to control; assay type: functional; method in brief: as §1

## CCCCCCOc1cc(C(C)=O)ccc1NS(C)(=O)=O
Rattus norvegicus [1]
  ED50: 2.3 mg/kg
Rattus norvegicus [2]
  inhibition in vivo at 100 mg/kg: 76.8%
Rattus norvegicus [3]
  UI: 4 mm

## CS(=O)(=O)c1ccc(C2=C(c3ccccc3)C(=O)OC2)cc1 [ROFECOXIB]
Rattus norvegicus [1]
  ED50: 2.5 mg/kg
Rattus norvegicus [3]
  UI: 3 mm
Rattus norvegicus [4]
  inhibition in vivo at 30 mg/kg: 81.8%

## CCCCOc1cc(C(C)=O)ccc1NS(C)(=O)=O
Rattus norvegicus [1]
  ED50: 2 mg/kg
Rattus norvegicus [2]
  inhibition in vivo at 100 mg/kg: 72.7%
Rattus norvegicus [3]
  UI: 5 mm

## CCCCCOc1cc(C(C)=O)ccc1NS(C)(=O)=O
Rattus norvegicus [1]
  ED50: 8.18 mg/kg
Rattus norvegicus [2]
  inhibition in vivo at 100 mg/kg: 59.6%
Rattus norvegicus [3]
  UI: 4 mm

## CCCCOc1cc(C(C)=O)ccc1N
Rattus norvegicus [2]
  inhibition in vivo at 100 mg/kg: 13.8%
Rattus norvegicus [3]
  UI: 2 mm

## CC(=O)c1ccc(NS(C)(=O)=O)c(OC2CCCCC2)c1
Rattus norvegicus [1]
  ED50: 2.23 mg/kg
Rattus norvegicus [2]
  inhibition in vivo at 100 mg/kg: 73.7%
Rattus norvegicus [3]
  UI: 3 mm

## CC(=O)c1ccc(N)c(OC2CCCCC2)c1
Rattus norvegicus [2]
  inhibition in vivo at 100 mg/kg: 19%
Rattus norvegicus [3]
  UI: 3 mm

## COc1ccc2c(c1)c(CC(=O)O)c(C)n2C(=O)c1ccc(Cl)cc1 [INDOMETHACIN]
Rattus norvegicus [5]
  inhibition in vivo at 10 mg/kg: 79.7%
Rattus norvegicus [1]
  ED50: 2 mg/kg
Rattus norvegicus [3]
  UI: 22.3 mm

## CCCCCCOc1cc(C(C)=O)ccc1N
Rattus norvegicus [2]
  inhibition in vivo at 100 mg/kg: 14.1%
Rattus norvegicus [3]
  UI: 3 mm

## CCCCCOc1cc(C(C)=O)ccc1N
Rattus norvegicus [2]
  inhibition in vivo at 100 mg/kg: 9.88%
Rattus norvegicus [3]
  UI: 2 mm
